Calls of active or inactive are those of the source. The calls are words filed in the database; no cut-off is given here.
What was measured:
NCI-H1703 [1] = assay: Antitumor activity against human NCI-H1703 cells xenografted in NCr nu/nu Charles river mouse assessed as tissue death in tumor at 8 umol/kg, iv administered 3 times a week for 3 weeks by H and E staining method relative to control; type: functional, organism-based
Method in brief: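 Female athymic NCr-nu/nu mice, 7 weeks old, received 5×10^6 H1703 cells s.c. in the flank. Once tumors reached ≥2×2×2 mm, dosing was i.v. by tail vein three times weekly for 3 weeks in 2.25% P-123/PBS vehicle. Tumors excised 2 h after the last dose, H&E stained, and scored for areas of cell death against vehicle controls.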

NCI-H1703 [2] = assay: Induction of apoptosis in human NCI-H1703 cells assessed as caspase 7 activation after 1 to 6 hrs by Western blot analysis; type: functional, cell-based
NCI-H1703 [3] = assay: Induction of apoptosis in human NCI-H1703 cells assessed as PARP cleavage after 1 to 6 hrs by Western blot analysis; type: functional, cell-based
NCI-H1703 [4] = assay: Antiproliferative activity against human NCI-H1703 cells after 72 hrs by MTT assay; type: functional, cell-based; conditions: NCI-H1703, 72 h
Method in brief: (§1)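 Compounds (10 mM DMSO stocks, final DMSO ≤0.1%) added at increasing concentrations in PBS, incubated 72 h at 37 °C. MTT read-out, six repeats per concentration, at least two independent experiments.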

[5] = Chemical stability of the compound in aqueous phosphate buffered saline assessed as half life at pH 7.4 in presence of 4 mM glutathione; type: physicochemical; conditions: gsh
NCI-H1703 [6] = assay: Induction of apoptosis in human NCI-H1703 cells assessed as caspase 3 activation after 1 to 6 hrs by Western blot analysis; type: functional, cell-based
NCI-H441 = assay: Antiproliferative activity against human NCI-H441 cells after 72 hrs by MTT assay; type: functional, cell-based; conditions: NCI-H441, 72 h; method in brief: as §1
[7] = Activation of JNK phosphorylation at Thr183 and Tyr185 in human NCI-H1703 cells at 1 uM within 30 mins by Western blot analysis; type: cell-based
NCI-H2122 = assay: Antiproliferative activity against human NCI-H2122 cells after 72 hrs by MTT assay; type: functional, cell-based; conditions: NCI-H2122, 72 h; method in brief: as §1
Mus musculus [8] = assay: Induction of JNK phosphorylation in human NCI-H1703 cells xenografted NCr nu/nu Charles river mouse tumor assessed as increase in ATF3 protein level at 8 umol/kg, iv administered 3 times a week for 3 weeks by immunohistochemical analysis; type: functional, organism-based
Method in brief: (§2)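 H1703 xenografts in female athymic NCr-nu/nu mice, dosed i.v. three times weekly for 3 weeks in 2.25% P-123/PBS. Tumors taken 2 h after the last dose were immunostained for phospho-SAPK/JNK and ATF3. Intensity graded negative, very weak, weak, moderate or strong.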

NCI-H1703 [9] = assay: Antitumor activity against human NCI-H1703 cells xenografted in athymic NCr nu/nu Charles river mouse assessed as reduction of tumor growth at 8 umol/kg, iv administered 3 times a week for 3 weeks relative to vehicle treated control; type: functional, organism-based
Method in brief: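 H1703 xenografts (5×10^6 cells s.c., flank) in 7-week-old female athymic NCr-nu/nu mice, treated from tumor size ≥2×2×2 mm. Dosing i.v. (tail vein) three times weekly for 3 weeks in 2.25% P-123/PBS. Mice killed 2 h after the last dose; tumors excised and weighed. 13–15 mice/group; Mann-Whitney test against vehicle.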

Mus musculus [10] = assay: Toxicity in human NCI-H1703 cells xenografted athymic NCr nu/nu Charles river mouse assessed as change in body weight at 8 umol/kg, iv administered 3 times a week for 3 weeks (reference value: 22.2 +/- 0.4g); type: organism-based; conditions: in vivo, 504 h
Method in brief: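 Xenografted female athymic NCr-nu/nu mice (H1703, 5×10^6 cells s.c.) dosed i.v. three times weekly for 3 weeks in 2.25% P-123/PBS vehicle. Body weights recorded before each injection and compared with vehicle-treated controls at start and end.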

[11] = Activation of JNK phosphorylation in human NCI-H1703 cells assessed as increase in ATF3 protein level at 1 uM within 2 hrs by Western blot analysis; type: cell-based
Mus musculus [12] = assay: Induction of JNK phosphorylation in human NCI-H1703 cells xenografted NCr nu/nu Charles river mouse tumor at 8 umol/kg, iv administered 3 times a week for 3 weeks by immunohistochemical analysis; type: functional, organism-based; method in brief: as §2
[13] = Antiproliferative activity against human NCI-H1944 cells after 72 hrs by MTT assay; type: functional, cell-based; conditions: NCI-H1944, 72 h; method in brief: as §1
[14] = Antiproliferative activity against human NCI-H1373 cells after 72 hrs by MTT assay; type: functional, cell-based; conditions: NCI-H1373, 72 h; method in brief: as §1
[15] = Activation of JNK phosphorylation in human NCI-H1703 cells assessed as increase in ATF3 protein level at 1 uM by Western blot analysis; type: cell-based

Compound	Activity (NCI-H1703 [1])	Activity (NCI-H1703 [2])	Activity (NCI-H1703 [3])	IC50 (NCI-H1703 [4]) [nM]	t1/2 [5] [min]	Activity (NCI-H1703 [6])	IC50 (NCI-H441) [nM]	Activity [7]	IC50 (NCI-H2122) [nM]	Activity (Mus musculus [8])	growth inhibition (GI) (NCI-H1703 [9])	Activity (Mus musculus [10]) [g]	Activity [11]	Activity (Mus musculus [12])	IC50 [13] [nM]	IC50 [14] [nM]	Activity [15]
CCOC(=O)N1CCN(/[N+]([O-])=N/Oc2cc(C)c([N+](=O)[O-])cc2[N+](=O)[O-])CC1	inactive	inactive	inactive	970	71.5	inactive	1610	inactive	7000	inactive	inactive	24.5	inactive	inactive	> 10000	1860	inactive
CCOC(=O)N1CCN(/[N+]([O-])=N/Oc2cc(OC)c([N+](=O)[O-])cc2[N+](=O)[O-])CC1				1570	38.6		2500	inactive	5780						> 10000	2100	
CCOC(=O)N1CCCN(/[N+]([O-])=N/Oc2cc(C)c([N+](=O)[O-])cc2[N+](=O)[O-])CC1				1660	25.7		2020	inactive	10000						> 10000	3000	
